The results in this text go back to ChEMBL document CHEMBL1150804, “Nonnucleoside inhibitor of measles virus RNA-dependent RNA polymerase complex activity” (Antimicrob Agents Chemother, 2007).

The subject of series [1] is Measles morbillivirus. Put plainly: Antiviral activity against measles virus Edm in Vero cells expressing human SLAM assessed as reduction of virus yield. In kind it is functional, organism-based.
The nature of series [2]: Cytotoxicity against african green monkey Vero cells expressing human SLAM by Promega assay. In kind it is cell-based. Conditions: chlorocebus sabaeus. In short, it runs like this:
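LDH-release assay: 12,000 cells/well exposed 24 h at 37°C to twofold compound dilutions (top 150 μM, or 300 μM for one compound), four replicates. Formazan read at 490 nm; % viability = 100 − [(experimental − background)/(maximum − background) × 100]; four experiments.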

In series [3] the test system is Measles morbillivirus. Put plainly: Antiviral activity against measles virus assessed as inhibition of viral H and F protein-mediated cell-cell fusion at 150 uM. In kind it is functional, organism-based. Summed up: (§1)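 Cells (6 × 10^5/well) transfected with 4 μg each of MV H and F plasmids; at 4 h moved into wells with twofold compound dilutions (top 150 μM). Fusion scored microscopically, photographed at 24 h; at 48 h syncytium-linked cytotoxicity measured by LDH-release assay, % vs DMSO; four replicates.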

The test system of series [4] is Measles morbillivirus. Put plainly: Antiviral activity against measles virus assessed as inhibition of viral H and F protein-mediated cell-cell fusion. In kind it is functional, organism-based. In short, it runs like this: as §1
For series [5], the system named is Measles morbillivirus. Put plainly: Antiviral activity against measles virus assessed as inhibition of virus mediated cytopathogenicity at 15 uMby syncytium formation assay. In kind it is functional, organism-based. As to conditions: 15 uM.
Series [6] deals with Measles morbillivirus. Put plainly: Antiviral activity against measles virus assessed as inhibition of viral H and F protein-mediated cell-cell fusion at 15 uM. In kind it is functional, organism-based. In short, it runs like this:
as §1

The test system of series [7] is Measles morbillivirus. Put plainly: Antiviral activity against measles virus genotype D9 assessed as reduction of virus yield. In kind it is functional, organism-based. Summed up:
(§2)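 Clinical MV isolates (grown on Vero-SLAM) infected at MOI 0.1 PFU/cell into 4 × 10^5 cells with threefold compound dilutions (top 37.5 μM) or DMSO at 37°C. At 36 h, cell-associated virus titered by TCID50; EC50 at 50% of DMSO yield; two experiments.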

Series [8] relates to Measles virus genotype D7. Put plainly: Antiviral activity against measles virus genotype D7 assessed as reduction of virus yield. In kind it is functional, organism-based. Conditions: Measles morbillivirus. Summed up: as §2
The subject of series [9] is Measles virus genotype D6. Put plainly: Antiviral activity against measles virus genotype D6 assessed as reduction of virus yield. In kind it is functional, organism-based. As to conditions: Measles morbillivirus. Summed up: as §2
Series [10] relates to Measles morbillivirus. Put plainly: Antiviral activity against measles virus genotype C assessed as reduction of virus yield. In kind it is functional, organism-based. Summed up:
as §2

The test system of series [11] is Measles morbillivirus. Put plainly: Antiviral activity against measles virus genotype B3-2 assessed as reduction of virus yield. In kind it is functional, organism-based. Summed up: as §2
The nature of series [12]: Cytotoxicity against african green monkey Vero cells expressing human SLAM assessed as reduction in viable cells after 30 hrs by trypan blue exclusion assay. In kind it is cell-based. Conditions: chlorocebus sabaeus. In short, it runs like this:
(§3)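 Trypan blue exclusion: 2 × 10^5 cells/well with fivefold compound dilutions (top 500 μM), 37°C for 30 h, three replicates per concentration. Detached cells stained with trypan blue 15 min at room temperature; live cells counted on a hemacytometer; expressed vs DMSO controls; three experiments.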

The next series has as its system Vero. Put plainly: Cytotoxicity against african green monkey Vero cells expressing human SLAM assessed as reduction in viable cells at 500 uM after 30 hrs by trypan blue exclusion assay. In kind it is cell-based. Conditions: chlorocebus sabaeus. Summed up:
as §3

For series [13], the system named is Measles morbillivirus. Put plainly: Antiviral activity against measles virus Alaska assessed as reduction of virus yield in presence of 10 mg/ml BSA. In kind it is functional, organism-based. Summed up:
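Specificity test with MV-Alaska: 4 × 10^5 cells infected in serum-free medium at MOI 0.1 or 0.5 PFU/cell with fourfold dilutions (top 12.5 μM), with or without BSA at 10 mg/ml final.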

In a further series the test system is Morbillivirus canis. Put plainly: Antiviral activity against Canine distemper virus assessed as reduction of virus yield. In kind it is functional, organism-based. In short, it runs like this:
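Virus-yield dose-response: 4 × 10^5 cells/well infected at MOI 0.1 PFU/cell (CDV stocks grown on Vero-dogSLAM) with twofold compound dilutions (top 75 μM) or DMSO; kept at 37°C with compound. At 36 h, cell-associated virus titered by TCID50 (Spearman-Karber); titers normalized to DMSO; EC50 taken at 50% of DMSO yield; two experiments.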

The test system of series [14] is Human parainfluenza virus 2. Put plainly: Antiviral activity against human parainfluenza virus 2 assessed as reduction of virus yield at 75 uM. In kind it is functional, organism-based. As to conditions: Human orthorubulavirus 2.
Series [15] concerns Measles morbillivirus. Put plainly: Antiviral activity against measles virus Edm in Vero cells expressing human SLAM assessed as reduction of virus yield preincubated in culture medium for 24 hrs. In kind it is functional, organism-based.
Series [16] concerns Measles morbillivirus. Put plainly: Antiviral activity against measles virus genotype G2 assessed as reduction of virus yield. In kind it is functional, organism-based. In short, it runs like this:
as §2

Series [17] deals with Measles morbillivirus. Put plainly: Antiviral activity against measles virus genotype G3 assessed as reduction of virus yield. In kind it is functional, organism-based. Summed up:
as §2

In series [18] the test system is Measles morbillivirus. Put plainly: Antiviral activity against measles virus genotype H2 assessed as reduction of virus yield. In kind it is functional, organism-based. In short, it runs like this:
as §2

The subject of another series is Measles virus genotype A. Put plainly: Antiviral activity against measles virus genotype A assessed as reduction of virus yield. In kind it is functional, organism-based. As to conditions: Measles morbillivirus. In short, it runs like this:
as §2

Series [19] concerns BSR T7/5. Put plainly: Inhibition of measles virus RNA-dependent RNA polymerase complex activity in BSR T7/5 cells assessed as CAT promoter expression by minireplicon assay. Conditions: Measles morbillivirus. In kind it is cell-based. Summed up:
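BSR T7/5 cells (5 × 10^5) transfected with MV L (0.24 μg), N (0.94 μg), P (0.29 μg) plasmids plus 2 μg CAT minigenome; controls lacked L. At 2 h, threefold compound dilutions (top 30 μM) or DMSO added.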

For series [20], the system named is Measles morbillivirus. Put plainly: Antiviral activity against measles virus assessed as reduction of virus yield at 15 uM administered 12 hrs postinfection. In kind it is functional. Also noted: scale not given: the % may be the effect or the level left. In short, it runs like this:
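One-step time-of-addition: 3 × 10^5 cells infected with MV at MOI 1.0 PFU/cell; compound (15 μM final) added at set times postinfection; DMSO controls. At 20 h postinfection, cell-associated virus harvested and titered by TCID50; two experiments.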

In series [21] the test system is BSR T7/5. Put plainly: Inhibition of Nipah virus RNA-dependent RNA polymerase complex activity in BSR T7/5 cells assessed as CAT promoter expression by minireplicon assay. In kind it is cell-based. Conditions: Henipavirus nipahense. In short, it runs like this: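 BSR T7/5 cells (T7 polymerase-expressing) transfected with plasmids for Nipah L (0.4 μg), N (1.25 μg), P (0.8 μg) plus 3.5 μg Nipah CAT minigenome reporter; controls lacked L plasmid. Compound added 2 h posttransfection in threefold dilutions (highest 30 μM), DMSO controls.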
In general terms: A replicon is a self-replicating genome or part of one, used to study replication in cells.

The next series has as its system Escherichia phage T7. Put plainly: Inhibition of Enterobacteria phage T7 polymerase assessed as F protein synthesis by in vitro transcription/translation assay. In short, it runs like this:
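Cell-free rabbit reticulocyte lysate with 0.5 μg T7-promoter MV F plasmid, 20 μCi [35S]methionine and 50 μM compound or DMSO, 30°C for 90 min. Products separated on 12% SDS gels and autoradiographed. Control: plasmid with F gene reversed relative to the T7 promoter.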

Series [22] can be described thus: Selectivity index, ratio of CC50 for african green monkey Vero cells by Promega assay to IC50 for measles virus Edm. In kind it is functional.
Series [23] can be described thus: Selectivity index, ratio of CC50 for african green monkey Vero cells by trypan blue exclusion assay to IC50 for measles virus Edm. In kind it is functional.

Structures are written as SMILES. The source made the active and inactive calls. The calls are words filed in the database; no cut-off is given here.

Usually EC50 stands for the midpoint of the concentration-response curve. For orientation: CC50 means the concentration giving 50% cytotoxicity. With `Cn1nc(C(F)(F)F)cc1C(=O)Nc1ccc(S(=O)(=O)N2CCCC2)cc1`, the concentration for a half-maximal effect (EC50) came to 240 nM in the series on Measles morbillivirus [1]; 90 nM in the series on Measles morbillivirus [7]; 80 nM in series [8]; 100 nM in [9]; 110 nM in the series on Measles morbillivirus [10]; 140 nM with Measles morbillivirus [11]. Further, the half-maximal effective concentration (EC50) in the series on Morbillivirus canis was 28000 nM; in [14], above 75000 nM; with Measles morbillivirus [16], 50 nM; with Measles morbillivirus [17] it was 110 nM; with Measles morbillivirus [18] it was 35 nM; in the series with Measles virus genotype A, 240 nM. This compound yielded a CC50 in series [2] above 300000 nM. Moreover, the result in the series on Measles morbillivirus [3], in the series with Measles morbillivirus [6], in the series on BSR T7/5 [21] and in the series with Escherichia phage T7 was inactive. For the same compound, the result in the series with Measles morbillivirus [4], in the series on Measles morbillivirus [5], in the series with Measles morbillivirus [13], in the series on Measles morbillivirus [15] and in the series with BSR T7/5 [19] was Active. In addition, the CC50 at 30 h in series [12] is above 500000 nM. Further, the Activity in the series on Vero is listed as 20%; with Measles morbillivirus [20] it was 99.9%.

On to `Cc1ccc2[nH]c(=O)c(CNS(=O)(=O)c3ccccc3)c(-c3ccccc3)c2c1`, for which the half-maximal effective concentration (EC50) in the series on Measles morbillivirus [1] came out at 15700 nM. In [2], this compound returned a CC50 above 150000 nM. Further, the cytotoxic concentration (CC50) at 30 h in series [12] was 71000 nM. In addition, the “Ratio CC50/EC50” value in series [22] is above 10; in [23], 4.5.

Turning to `Cc1ccc2nsnc2c1S(=O)(=O)Nc1ccc(Cl)cc1`, the EC50 in the series on Measles morbillivirus [1] came to 2000 nM. The same compound returned a CC50 in series [2] of 100000 nM. For the same compound, in [22], the “Ratio CC50/EC50” value amounted to 50.

Take `O=C(NC(=O)N(c1ccc(Cl)cc1)S(=O)(=O)c1ccccc1)Nc1ccccc1Cl`: the half-maximal effective concentration (EC50) with Measles morbillivirus [1] stood at 2800 nM. Further, in [2], the half-maximal cytotoxic concentration (CC50) is 121000 nM. Further, the “Ratio CC50/EC50” value in [22] is 43.2.
